Results on 34 molecules are retold here after publication PMC4684727 (Antiviral research, 2015).

As usually defined, the Solubility is the concentration that dissolves in the medium under given conditions. Low readings indicate a poorly soluble substance, high ones a readily soluble substance. One may read the EC50 as the concentration needed to bring the measured effect to its halfway point. A lower EC50 goes with a more potent agent.

The structures appear in SMILES notation. In brackets after ≈: the same amount, converted by molar mass.

One data set deals with HCV life cycle. The class given is cell-based, Hepatitis C virus. As to conditions: designated from HCVsc, HCVpp and HCV replicon inhibition (>50% = significant). (In general: In antiviral work, replicon cells carry a viral genome segment that copies itself.)
Data set [1] in a line: Rat liver microsomal stability. It is filed as in vitro ADME. As to conditions: for Microsomal t1/2: rat liver microsomes, 37°C, NADPH. (Liver microsomes are a subcellular fraction often used to study metabolism.)
Another data set is described as follows: Aqueous solubility. It is filed as physicochemical.
The subject of another data set is miRNAs. The conditions noted are these: D4 and its derivatives; ref AID: 2289; cited from earlier work.
For data set [2], the system named is posterior segregation family member (pos-1) binding to mex-3-RNA. As to conditions: ref PubChem AID: 1964; cited from earlier work.
Data set [3] has as its system 5′UTR stem-loop driven prion protein mRNA translation in H4 neuroglioblastoma cells. The conditions noted are these: D4 and its derivatives, ref AID: 1814; cited from earlier work.
Data set [4] has as its system HCV-Cre in Huh7.5.1LoxPGluc cells. Nature of the data set: HCV-Cre/LoxPGluc cell-based HCV infection qHTS assay. More on the design: species or system Hepatitis C virus. As to conditions: primary screen, luciferase 48 h. In a few lines: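 Huh7.5.1LoxPGluc cells carry a Cre-activated Gaussia luciferase and are kept in DMEM with 10% FBS at 37 °C and 5% CO2. Cells (750/well) were plated overnight, then given test compound and HCV-Cre at ~0.05 m.o.i. Five plates were run: DMSO plus 0.34, 1.7, 8.5 and 42 μM. Luciferase was read at 48 h. Responses were normalized to 10 μM cyclosporin A (100%) and DMSO (0%), and EC50 was fitted by nonlinear regression.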
(In general: In qHTS, concentration-response curves come from the screen itself.)

Data set [5] has as its system HCV-WT (wild-type HCVcc) in Huh7.5.1 cells. Kind of data set: 2-part HCV-WT infection assay with HCV core immunofluorescence staining. The class given is cell-based, Hepatitis C virus. The conditions noted are these: for higher potency at part-2 compared to part-1: HCV-WT 2-part infection assay. Summed up:
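Huh7.5.1 cells (3,000/well) were infected with wild-type J6/JFH1 HCVcc at 0.05 moi, with test compound added at infection in 1:3 serial dilutions from 30 μM (part 1). After 48 h, the media were moved onto fresh Huh7.5.1 cells (part 2) and infected for 48 h. Cells were stained with anti-core 6G7 mAb, an Alexa Fluor 488 secondary and Hoechst, then imaged. Core-positive cell percentages were normalized to DMSO and plotted as concentration-response curves.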

A further data set in a line: Permeability. The class given is physicochemical.
Another data set relates to DNA polymerase ETA. As to conditions: ref AID 588591; cited from earlier work.
Data set [6] relates to assembly of the perinucleolar compartement. The conditions noted are these: ref AID 2427; cited from earlier work.
The subject of data set [7] is human tyrosyl-DNA phosphodiesterase 1. As to conditions: cited from earlier work; for inhibitory activity of human tyrosyl-DNA phosphodiesterase 1: ref AID 686978.
For data set [8], the system named is respiratory syncytial virus (RSV). The conditions noted are these: ref AID: 2410; cited from earlier work.
Data set [9] deals with ELG1-dependent DNA repair. As to conditions: PubChem / in-house qHTS cross-activity, AID not given; cited from earlier work.
In the next data set the test system is HIV. The conditions noted are these: ref AID:651610; cited from earlier work.
In a further data set the test system is HCVsc. Kind of data set: HCV single-cycle infection assay. The conditions noted are these: significant = more than 50% decrease. The class given is cell-based, Hepatitis C virus. In a few lines: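 Single-round defective HCV particles were made by replicon trans-packaging. These particles infect and replicate but cannot assemble new virions. Luciferase signal was read 48 h after compound treatment, with cyclosporin A as positive control.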

A further data set deals with D1 dopamine receptor. The conditions noted are these: ref AID: 504660; cited from earlier work.
Data set [10] relates to human M1 muscarinic receptor. As to conditions: ref AID: 624040; cited from earlier work.
In another data set the test system is HCVpp-1a. The class given is cell-based, Hepatitis C virus.

Consider `COc1ccc(CN2CCC(N(CCc3ccccc3)Cc3ccccc3)CC2)c(OC)c1.O=C(O)C(=O)O` [MLS000662842-01], for which, in the data set with HCV life cycle, the Life cycle stage result was “Assembly/secretion”. In data set [1], the “Microsomal t1/2” value is reported as 2.3 m and the “half-life (t1/2) in rat microsomes” value amounted to 2.3 min. For the same molecule, the Solubility in “Aqueous solubility” is 49.3 µg/mL.
For `CCNC(=S)/N=C(\N)Nc1nc(C)c2cc(C)ccc2n1` [D4], the “modulation of miRNAs” value in the data set with miRNAs is “potent modulators”. In addition, the “targeting pos-1 binding to mex-3-RNA” value in data set [2] was “targets”. For the same molecule, in data set [3], the “activation of 5′UTR stem-loop driven prion protein mRNA translation” value is listed as “activators”.
In turn, `O=C(NCCCN1CCCCC1)c1ccc2c(=O)n(CCc3ccccc3)c(=O)[nH]c2c1` [MLS000086784-01] showed an EC50 in [4] of 6.31 µM.
For the molecule `Cc1cc(SCC(=O)c2ccccc2)n2ncc(-c3ccccc3)c2n1` [MLS000763045-01], the “higher potency at part-2 compared to part-1” value in data set [5] is 10–50 fold.
The molecule `CCC1CCCCN1CCCNC(=O)C1CCN(Cc2nc(-c3ccc(Cl)cc3)oc2C)CC1` (centres unmarked) [MLS000913279-01] yielded an EC50 in data set [4] of 1.41 µM.
As to `CCCCCn1c(=O)[nH]c2cc(C(=O)NCCCN3CCC(C)CC3)ccc2c1=O` [MLS000876570-01], in the data set with HCV life cycle, the Life cycle stage result is listed as “Entry”. In data set [1], the “Microsomal t1/2” value was > 30.0 m and the “half-life (t1/2) in rat microsomes” value was “greater than 30 min”. For the same molecule, the Solubility in the data set “Aqueous solubility” was > 59.0 µg/mL. In addition, in “Permeability”, the Permeability was < 30.9 ×10⁻⁶ cm/s. The EC50 in data set [4] came out at 4.47 µM.
`Cc1oc(-c2ccc(Cl)cc2)nc1CN1CCC(C(=O)NCCCN2CCCC2=O)CC1` [MLS000878431-01]: the EC50 in [4] worked out at 22.4 µM. This lies in the double-digit micromolar range.
Regarding `Cn1c(=O)c2c(nc(SCC(=O)NCc3ccc4c(c3)OCO4)n2Cc2ccc(Cl)cc2)n(C)c1=O` [D3], in the data set on DNA polymerase ETA, the “inhibition of DNA polymerase ETA” value is on record as “inhibitor”. For the same molecule, the “inhibition of assembly of the perinucleolar compartement” value in data set [6] was “inhibited the assembly”.
Regarding `Cc1ccccc1-c1nc(CN2CCC(C(=O)NCCN3CCOCC3)CC2)c(C)o1` [MLS000913230-01], the EC50 in data set [4] is > 100 µM.
Consider `O=C(Nc1ccc(S(=O)(=O)Nc2ccccc2)cc1)c1ccc(CN2CCOCC2)cc1` [MLS000714550], for which, in data set [5] (compounds 1:3 dilutions from 30 μM, 48 h per part), the “inhibition of HCV core-positive cells, part-1 versus part-2” value is “decreased similarly in both parts”.
For `CCC1CCCCN1CCCNC(=O)c1ccc2c(=O)n(CCOC)c(=O)[nH]c2c1` (centres unmarked) [MLS000948314-01], in data set [4], the EC50 was > 100 µM.
On to `CC1CCN(CCCNC(=O)c2ccc3c(=O)n(CCc4ccccc4)c(=O)[nH]c3c2)CC1` [MLS000519916-01], for which the response in data set [4] was half-maximal at 8.91 µM (EC50).
`CCCCCn1c(=O)[nH]c2cc(C(=O)NCCN3CCCCC3C)ccc2c1=O` (centres unmarked) [MLS000948325-01] came in with an EC50 in [4] of 22.4 µM.
The molecule `Cc1ccccc1-c1nc(CN2CCC(C(=O)NCc3cccnc3)CC2)c(C)o1` [MLS000095186-01] returned an EC50 in data set [4] of 5.01 µM. This EC50 is about 4.5-fold lower than that of the molecule before.
In data set [4], `Cc1oc(-c2ccc(Cl)cc2)nc1CN1CCCC(C(=O)NCCCN2CCCC2=O)C1` (centres unmarked) [MLS000117605-01] yielded an EC50 of 11.2 µM.
In turn, `CC1CCCCN1CCCNC(=O)c1ccc2c(=O)n(CCc3ccccc3)c(=O)[nH]c2c1` (centres unmarked) [MLS000519917-01] yielded an EC50 in data set [4] of 3.98 µM.
For `COc1ccc(CCNC(=O)c2cc3c(=O)n4ccccc4nc3n(CCCN3CCOCC3)c2=N)cc1` [MLS001139388-01], the Life cycle stage entry in the data set with HCV life cycle was “entry inhibitors”.
As for `CCN1CCN(CCCOc2ccc(-c3ccccc3)cc2)CC1` [MLS000049859-01], the Life cycle stage entry in the data set with HCV life cycle is listed as “Entry”. In data set [1], the “Microsomal t1/2” value amounted to 7.9 m and the “half-life (t1/2) in rat microsomes” value worked out at 7.9 min. Further, the Solubility in “Aqueous solubility” is > 48.0 µg/mL. The Permeability in “Permeability” was >2183.0 ×10⁻⁶ cm/s.
Take `Cc1ccccc1-c1nc(CN2CCC(C(=O)NCC3CCCO3)CC2)c(C)o1` (centres unmarked) [MLS000095190-01]: the EC50 in [4] is > 100 µM.
The same measure, in the same setting: the value for `CCCCCn1c(=O)[nH]c2cc(C(=O)NC3CCN(Cc4ccccc4)CC3)ccc2c1=O` [MLS000519908-01] was > 100 µM.
In the case of `Cc1c(NC(=O)c2cc3c(s2)-c2ccccc2OC3)cccc1[N+](=O)[O-]` [D5], in data set [7] (PubChem / in-house qHTS cross-activity, AID not given), the “inhibitory activity against human TDP1” value was “showed inhibitory activities”. Further, in [8], the “inhibition of RSV” value is recorded as “inhibitor”. Further, the “inhibitory activity against ELG1-dependent DNA repair” value in data set [9] is “showed inhibitory activities”. Further, the “inhibition of HIV” value in the data set on HIV is recorded as “inhibitor”.
In the case of `CC(NC(=O)c1cc2c(=O)n3ccccc3nc2n(CC2CCCO2)c1=N)c1ccccc1` (centres unmarked) [MLS001217747-01], the Life cycle stage result in the data set with HCV life cycle is reported as “entry inhibitors”. The “inhibition in HCVsc assay” value in the data set on HCVsc is “significant inhibition”.
`Cc1ccccc1-c1nc(CN2CCC(C(=O)NCCCN3CC(C)CC(C)C3)CC2)c(C)o1` (centres unmarked) [MLS000877128-01]: the Life cycle stage result with HCV life cycle was “Entry”. Also, in the data set “Aqueous solubility”, the Solubility was 53.9 µg/mL (≈ 115 µM). In the data set “Permeability”, this molecule gave a Permeability of 489.1 ×10⁻⁶ cm/s. In [4], this molecule showed an EC50 of 1.26 µM.
In the case of `CCN1CCN(c2ccc(NC(=O)c3cccc(OCc4ccccc4)c3)cc2)CC1` [B5], the “activity against D1 dopamine receptor” value with D1 dopamine receptor is given as “showed activities”. In data set [10], the “activity against human M1 muscarinic receptor” value is on record as “showed activities”.
As to `Cc1ccccc1-c1nc(CN2CCC(C(=O)NCCC3=CCCCC3)CC2)c(C)o1` [MLS000095191-01], in [4], it took 6.31 µM to reach a half-maximal effect (EC50).
On to `COC(=O)C1=C(c2ccc(-c3ccccc3)c(F)c2)C[C@@H]2CC[C@H]1N2C(=O)NCc1cccc2ccccc12` [D1], for which the “inhibitory activity of human tyrosyl-DNA phosphodiesterase 1” value in data set [7] is “showed inhibitory activity”.
As for `N=c1c(C(=O)NCc2ccc3c(c2)OCO3)cc2c(=O)n3ccccc3nc2n1Cc1cccnc1` [MLS000040412-01], the Life cycle stage result with HCV life cycle is given as “entry inhibitors”. In addition, the “inhibition in HCVpp assay” value in the data set on HCVpp-1a is “less than 50%”. For the same molecule, the “inhibition in HCVsc assay” value in the data set with HCVsc is “significant inhibition”.
Take `Cc1ccc(C)c2nc(SCC(=O)N3CCCc4ccccc43)c(C#N)cc12` [D7]: in data set [5], the “higher potency at part-2 compared to part-1” value is reported as 10–50 fold.
Take `Cc1ccccc1-c1nc(CN2CCC(C(=O)NCCCN3CCCC3)CC2)c(C)o1` [MLS000095192-01]: the response in data set [4] was half-maximal at 14.1 µM (EC50).
In [4], `CCCCCn1c(=O)[nH]c2cc(C(=O)NCCCN3CCCCC3CC)ccc2c1=O` (centres unmarked) [MLS000948303-01] registered a concentration for a half-maximal effect (EC50) of 7.08 µM.
Regarding `CCOC(=O)c1cc2c(=O)n3ccccc3nc2n(CCCOC)c1=NC(=O)C(C)(C)C` [MLS000879011-01], the Life cycle stage result in the data set with HCV life cycle is listed as “entry inhibitors”.
`CCCCCn1c(=O)[nH]c2cc(C(=O)NCCCN3CCCCC3)ccc2c1=O` [MLS000086763-01]: it took 10 µM to reach a half-maximal effect in data set [4] (EC50).
Regarding `N#C/C(=C\Nc1ccc2cn[nH]c2c1)c1nc(-c2ccccc2)cs1` [D2], the “inhibitory activity of human tyrosyl-DNA phosphodiesterase 1” value in data set [7] was “showed inhibitory activity”.
Turning to `COc1ccc(CCNC(=O)c2cc3c(=O)n4ccccc4nc3n(C3CCCCC3)c2=N)cc1` [MLS001139315-01], the Life cycle stage entry with HCV life cycle was “entry inhibitors”.
